Experimental data: paper PMC5598146 (Toxicology Reports, 2015)
Entries after “also recorded” stand apart in the source; their conditions may differ.

Tests used:
[1] = system: bred female Crl:CD(SD) rats; assay: Definitive developmental toxicity study; assay type: in vivo, rat
Summary of the method: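 Bred female Crl:CD(SD) rats, 25/group, dosed once daily by oral gavage at 0, 250, 500 or 1000 mg/kg/day from gestation Days 6 through 20. Laparohysterectomy on gestation Day 21. Uteri, placentae and ovaries were examined; viable and dead fetuses, early and late resorptions, implantations and corpora lutea were counted; gravid uterine weight, net body weight and fetal weights were recorded.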

Sprague-Dawley rats = assay: 28-Day dose-range finding toxicity study; assay type: in vivo, rat; conditions: 28 days
[2] = In vitro oxidative metabolism, rat liver microsomes; assay type: in vitro ADME
Summary of the method: (§1)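 Pooled mixed-gender liver microsomes (human or Sprague-Dawley rat) were incubated with test compound plus NADPH for 60 min at 37 °C, then quenched with acetonitrile. Controls: time-zero and 60-min incubations without NADPH, plus testosterone incubations to confirm microsomal activity. Metabolites were sought by LC/MS full-scan analysis with UV detection at 214, 240 and 254 nm.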

[3] = system: S. typhimurium strains TA98, TA100, TA1535, TA1537 and E. coli strain WP2 uvrA; assay: Bacterial reverse mutation test; assay type: cell-based, Escherichia coli; conditions: 51-5000 ug/plate, plate incorporation and pre-incubation, ±S9
[4] = In vitro oxidative metabolism, human liver microsomes; assay type: in vitro ADME
Summary of the method: as §1

Structure (SMILES): Cc1nc2cccc(OCC(C)(C)C(=O)NC(C)C)c2c(N)c1C(=O)O [S9632, 4-amino-5-(3-(isopropylamino)-2,2-dimethyl-3-oxopropoxy)-2-methylquinoline-3-carboxylic acid]
- Corpora Lutea, Mean ([1]; 250 mg/kg/d): 16.3
- Corpora Lutea, Total ([1]; 250 mg/kg/d): 407
- Dead fetuses, Mean ([1]; 250 mg/kg/d): 0
- Dead fetuses, Total ([1]; 250 mg/kg/d): 0
- Fetal Wt., Mean ([1]; 250 mg/kg/d): 5.5 g
- Fetuses Sex F, Mean ([1]; 250 mg/kg/d): 6.8
- Fetuses Sex F, Total ([1]; 250 mg/kg/d): 169
- Fetuses Sex M, Mean ([1]; 250 mg/kg/d): 7.6
- Fetuses Sex M, Total ([1]; 250 mg/kg/d): 189
- Implant. sites, Mean ([1]; 250 mg/kg/d): 15.3
- Implant. sites, Total ([1]; 250 mg/kg/d): 382
- Post-implant. loss, Mean ([1]; 250 mg/kg/d): 1.0
- Post-implant. loss, Total ([1]; 250 mg/kg/d): 24
- Pre-implant. loss, Mean ([1]; 250 mg/kg/d): 1.0
- Pre-implant. loss, Total ([1]; 250 mg/kg/d): 25
- Resorptions Early, Mean ([1]; 250 mg/kg/d): 1.0
- Resorptions Early, Total ([1]; 250 mg/kg/d): 24
- Resorptions Late, Mean ([1]; 250 mg/kg/d): 0
- Resorptions Late, Total ([1]; 250 mg/kg/d): 0
- Viable fetuses, Mean ([1]; 250 mg/kg/d): 14.3
- Viable fetuses, Total ([1]; 250 mg/kg/d): 358
- Malformations, fetuses (litters) ([1]; 250 mg/kg/day): 1(1)
- Corpora Lutea, Mean ([1]; 500 mg/kg/d): 16.8
- Corpora Lutea, Total ([1]; 500 mg/kg/d): 421
- Dead fetuses, Mean ([1]; 500 mg/kg/d): 0
- Dead fetuses, Total ([1]; 500 mg/kg/d): 0
- Fetal Wt., Mean ([1]; 500 mg/kg/d): 5.4 g
- Fetuses Sex F, Mean ([1]; 500 mg/kg/d): 7.4
- Fetuses Sex F, Total ([1]; 500 mg/kg/d): 184
- Fetuses Sex M, Mean ([1]; 500 mg/kg/d): 7.1
- Fetuses Sex M, Total ([1]; 500 mg/kg/d): 177
- Implant. sites, Mean ([1]; 500 mg/kg/d): 15.3
- Implant. sites, Total ([1]; 500 mg/kg/d): 383
- Post-implant. loss, Mean ([1]; 500 mg/kg/d): 0.9
- Post-implant. loss, Total ([1]; 500 mg/kg/d): 22
- Pre-implant. loss, Mean ([1]; 500 mg/kg/d): 1.5
- Pre-implant. loss, Total ([1]; 500 mg/kg/d): 38
- Resorptions Early, Mean ([1]; 500 mg/kg/d): 0.5
- Resorptions Early, Total ([1]; 500 mg/kg/d): 12
- Resorptions Late, Mean ([1]; 500 mg/kg/d): 0.4
- Resorptions Late, Total ([1]; 500 mg/kg/d): 10
- Viable fetuses, Mean ([1]; 500 mg/kg/d): 14.4
- Viable fetuses, Total ([1]; 500 mg/kg/d): 361
- Malformations, fetuses (litters) ([1]; 500 mg/kg/day): 1(1)
- Corpora Lutea, Mean ([1]; 1000 mg/kg/d): 16.5
- Corpora Lutea, Total ([1]; 1000 mg/kg/d): 413
- Dead fetuses, Mean ([1]; 1000 mg/kg/d): 0
- Dead fetuses, Total ([1]; 1000 mg/kg/d): 0
- Fetal Wt., Mean ([1]; 1000 mg/kg/d): 5.6 g
- Fetuses Sex F, Mean ([1]; 1000 mg/kg/d): 7.8
- Fetuses Sex F, Total ([1]; 1000 mg/kg/d): 194
- Fetuses Sex M, Mean ([1]; 1000 mg/kg/d): 7.2
- Fetuses Sex M, Total ([1]; 1000 mg/kg/d): 181
- Implant. sites, Mean ([1]; 1000 mg/kg/d): 15.7
- Implant. sites, Total ([1]; 1000 mg/kg/d): 393
- Post-implant. loss, Mean ([1]; 1000 mg/kg/d): 0.7
- Post-implant. loss, Total ([1]; 1000 mg/kg/d): 18
- Pre-implant. loss, Mean ([1]; 1000 mg/kg/d): 0.80
- Pre-implant. loss, Total ([1]; 1000 mg/kg/d): 20
- Resorptions Early, Mean ([1]; 1000 mg/kg/d): 0.7
- Resorptions Early, Total ([1]; 1000 mg/kg/d): 18
- Resorptions Late, Mean ([1]; 1000 mg/kg/d): 0
- Resorptions Late, Total ([1]; 1000 mg/kg/d): 0
- Viable fetuses, Mean ([1]; 1000 mg/kg/d): 15.0
- Viable fetuses, Total ([1]; 1000 mg/kg/d): 375
- Malformations, fetuses (litters) ([1]; 1000 mg/kg/day): 3(3)
- Findings (Sprague-Dawley rats; 10, 30, 100 mg/kg/day food ad-mix): No test-article related findings
- NOEL (Sprague-Dawley rats; food ad-mix, male and female rats, highest dose tested): 100 mg/kg/day
- Metabolism (Phase I biotransformations) ([2]; 10 µM, 60 min, 37 °C, NADPH): not metabolized; also recorded: No Phase I biotransformations
- Level above which no metabolism was observed ([2]; 60 min incubation): ≤ 0.1 % of the parent drug
- Reverse mutation (in vitro), result [3]: Negative
- Metabolism (Phase I biotransformations) ([4]; 10 µM, 60 min, 37 °C, NADPH): not metabolized; also recorded: No Phase I biotransformations
- Level above which no metabolism was observed ([4]; 60 min incubation): ≤ 0.1 % of the parent drug
